Results on seven molecules are retold here after ChEMBL document CHEMBL1926631, “N⁴-Aryl-6-substitutedphenylmethyl-7H-pyrrolo[2,3-d]pyrimidine-2,4-diamines as receptor tyrosine kinase inhibitors” (Bioorg Med Chem, 2012).

For assay [1], the target named is T1, Vascular endothelial growth factor receptor 2 (Homo sapiens, UniProt P35968). Nature of the assay: Inhibition of VEGFR2 tyrosine kinase activity in VEGF-stimulated human U251 cells after 60 mins by ELISA. The class given is cell-based, U-251.
T1 sequence (P35968 whole entry): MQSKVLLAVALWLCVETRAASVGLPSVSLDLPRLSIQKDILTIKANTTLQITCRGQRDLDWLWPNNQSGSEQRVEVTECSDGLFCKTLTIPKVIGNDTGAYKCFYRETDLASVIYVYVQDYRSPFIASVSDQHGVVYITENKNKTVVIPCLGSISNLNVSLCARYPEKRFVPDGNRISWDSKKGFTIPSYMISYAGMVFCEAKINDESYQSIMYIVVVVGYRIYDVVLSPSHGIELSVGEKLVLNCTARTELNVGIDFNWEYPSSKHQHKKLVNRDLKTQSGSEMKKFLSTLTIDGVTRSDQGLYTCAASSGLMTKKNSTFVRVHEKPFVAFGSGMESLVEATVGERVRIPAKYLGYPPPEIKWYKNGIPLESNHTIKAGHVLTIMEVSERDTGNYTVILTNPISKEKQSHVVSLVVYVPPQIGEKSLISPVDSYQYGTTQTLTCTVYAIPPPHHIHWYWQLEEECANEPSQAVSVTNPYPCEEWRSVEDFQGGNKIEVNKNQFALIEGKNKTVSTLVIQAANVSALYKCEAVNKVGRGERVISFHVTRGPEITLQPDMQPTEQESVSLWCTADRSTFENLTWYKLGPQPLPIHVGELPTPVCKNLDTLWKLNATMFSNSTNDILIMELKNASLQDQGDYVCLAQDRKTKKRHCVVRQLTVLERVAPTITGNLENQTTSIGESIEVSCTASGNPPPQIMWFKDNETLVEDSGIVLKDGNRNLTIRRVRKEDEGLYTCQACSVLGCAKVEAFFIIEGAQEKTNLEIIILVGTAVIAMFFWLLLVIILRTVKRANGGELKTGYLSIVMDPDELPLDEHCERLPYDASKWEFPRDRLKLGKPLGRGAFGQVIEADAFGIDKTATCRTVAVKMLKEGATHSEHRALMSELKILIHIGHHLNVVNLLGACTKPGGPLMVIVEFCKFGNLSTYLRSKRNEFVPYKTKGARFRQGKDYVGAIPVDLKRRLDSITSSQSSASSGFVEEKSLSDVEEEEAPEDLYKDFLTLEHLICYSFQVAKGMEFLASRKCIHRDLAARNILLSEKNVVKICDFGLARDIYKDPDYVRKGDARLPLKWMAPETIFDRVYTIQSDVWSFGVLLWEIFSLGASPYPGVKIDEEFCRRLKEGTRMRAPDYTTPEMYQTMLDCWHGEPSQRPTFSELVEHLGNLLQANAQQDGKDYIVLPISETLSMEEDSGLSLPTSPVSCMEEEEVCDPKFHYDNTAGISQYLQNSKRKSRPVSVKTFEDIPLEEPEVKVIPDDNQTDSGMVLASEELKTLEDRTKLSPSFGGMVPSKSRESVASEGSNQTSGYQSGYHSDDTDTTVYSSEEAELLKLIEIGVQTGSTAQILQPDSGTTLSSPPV
For assay [2], the target named is T1, Vascular endothelial growth factor receptor 2. Description: Ratio of Sunitinib IC50 to compound IC50 for VEGFR2 tyrosine kinase activity in VEGF-stimulated human U251 cells. The conditions noted are these: U-251. Format: cell-based. In short, it runs like this: (§1)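 U251 cells, which naturally express high VEGFR-2, were grown to 60–75% confluence, kept 18 h serum-free, then pre-treated 60 min with 0.10–333 μM inhibitor before 100 ng/mL VEGF for 10 min. Total tyrosine phosphorylation was read by fixed-cell HRP-anti-phosphotyrosine ELISA with luminol luminescence, as % of growth factor alone.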

The target in assay [3] is Epidermal growth factor receptor (Homo sapiens, UniProt P00533). Description: Inhibition of EGFR tyrosine kinase activity in EGF-stimulated human A431 cells after 60 mins by ELISA. The class given is cell-based, A-431. A general note: ELISA stands for enzyme-linked immunosorbent assay.
Chain of Epidermal growth factor receptor (P00533 whole entry): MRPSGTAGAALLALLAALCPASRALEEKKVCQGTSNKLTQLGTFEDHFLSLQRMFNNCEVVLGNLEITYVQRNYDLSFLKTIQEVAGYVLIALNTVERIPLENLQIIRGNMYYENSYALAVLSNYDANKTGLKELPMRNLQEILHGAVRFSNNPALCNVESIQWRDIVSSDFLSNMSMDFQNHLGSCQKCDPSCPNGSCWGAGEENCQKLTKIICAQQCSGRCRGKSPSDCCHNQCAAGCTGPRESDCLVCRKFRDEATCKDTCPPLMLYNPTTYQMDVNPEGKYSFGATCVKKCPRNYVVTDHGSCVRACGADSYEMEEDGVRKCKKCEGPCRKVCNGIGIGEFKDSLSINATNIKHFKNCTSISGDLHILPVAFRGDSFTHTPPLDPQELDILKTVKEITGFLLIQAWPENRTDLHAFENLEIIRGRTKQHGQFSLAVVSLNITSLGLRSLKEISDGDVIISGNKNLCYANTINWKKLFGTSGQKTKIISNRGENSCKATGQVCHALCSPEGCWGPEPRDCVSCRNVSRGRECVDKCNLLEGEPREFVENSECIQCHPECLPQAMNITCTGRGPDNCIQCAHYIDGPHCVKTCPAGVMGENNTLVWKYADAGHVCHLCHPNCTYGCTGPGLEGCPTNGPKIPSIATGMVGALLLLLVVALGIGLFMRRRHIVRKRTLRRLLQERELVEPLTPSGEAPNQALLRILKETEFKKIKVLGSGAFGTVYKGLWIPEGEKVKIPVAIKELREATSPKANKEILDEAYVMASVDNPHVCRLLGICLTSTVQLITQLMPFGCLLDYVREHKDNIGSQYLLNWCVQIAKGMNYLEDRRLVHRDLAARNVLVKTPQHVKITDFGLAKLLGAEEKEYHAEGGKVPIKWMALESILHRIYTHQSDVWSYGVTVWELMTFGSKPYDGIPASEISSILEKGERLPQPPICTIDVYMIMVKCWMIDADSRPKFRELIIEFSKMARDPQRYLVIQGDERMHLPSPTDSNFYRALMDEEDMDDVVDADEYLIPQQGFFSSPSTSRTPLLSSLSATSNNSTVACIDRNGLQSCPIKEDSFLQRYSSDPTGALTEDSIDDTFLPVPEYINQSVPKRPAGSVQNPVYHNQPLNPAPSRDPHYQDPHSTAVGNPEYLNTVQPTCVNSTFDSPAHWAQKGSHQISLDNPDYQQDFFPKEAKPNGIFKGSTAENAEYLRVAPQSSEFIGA
Another assay deals with A-431. Description: Cytotoxicity against EGFR overexpressing human A431 after 12 hrs by cyquant DNA dye-based fluorescence method. The class given is functional, cell-based. The conditions noted are these: A-431, 12 h.
Assay [4] has as its target T1, Vascular endothelial growth factor receptor 2. Description: Ratio of semaxanib IC50 to compound IC50 for VEGFR2 tyrosine kinase activity in VEGF-stimulated human U251 cells. Format: cell-based. The note with it: U-251. In short, it runs like this:
as §1

The target of assay [5] is Vascular endothelial growth factor receptor 1 (Homo sapiens, UniProt P17948). Nature of the assay: Inhibition of VEGFR1 tyrosine kinase activity in VEGF-stimulated human A498 cells after 60 mins by ELISA. Format: cell-based. In short, it runs like this: (§2)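 Lysed in ice-cold TBS/0.05% triton with protease and phosphatase inhibitors, heat/ethanol-fixed. Total phosphotyrosine read by HRP anti-phosphotyrosine with luminol chemiluminescence.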
Chain of Vascular endothelial growth factor receptor 1 (P17948 whole entry): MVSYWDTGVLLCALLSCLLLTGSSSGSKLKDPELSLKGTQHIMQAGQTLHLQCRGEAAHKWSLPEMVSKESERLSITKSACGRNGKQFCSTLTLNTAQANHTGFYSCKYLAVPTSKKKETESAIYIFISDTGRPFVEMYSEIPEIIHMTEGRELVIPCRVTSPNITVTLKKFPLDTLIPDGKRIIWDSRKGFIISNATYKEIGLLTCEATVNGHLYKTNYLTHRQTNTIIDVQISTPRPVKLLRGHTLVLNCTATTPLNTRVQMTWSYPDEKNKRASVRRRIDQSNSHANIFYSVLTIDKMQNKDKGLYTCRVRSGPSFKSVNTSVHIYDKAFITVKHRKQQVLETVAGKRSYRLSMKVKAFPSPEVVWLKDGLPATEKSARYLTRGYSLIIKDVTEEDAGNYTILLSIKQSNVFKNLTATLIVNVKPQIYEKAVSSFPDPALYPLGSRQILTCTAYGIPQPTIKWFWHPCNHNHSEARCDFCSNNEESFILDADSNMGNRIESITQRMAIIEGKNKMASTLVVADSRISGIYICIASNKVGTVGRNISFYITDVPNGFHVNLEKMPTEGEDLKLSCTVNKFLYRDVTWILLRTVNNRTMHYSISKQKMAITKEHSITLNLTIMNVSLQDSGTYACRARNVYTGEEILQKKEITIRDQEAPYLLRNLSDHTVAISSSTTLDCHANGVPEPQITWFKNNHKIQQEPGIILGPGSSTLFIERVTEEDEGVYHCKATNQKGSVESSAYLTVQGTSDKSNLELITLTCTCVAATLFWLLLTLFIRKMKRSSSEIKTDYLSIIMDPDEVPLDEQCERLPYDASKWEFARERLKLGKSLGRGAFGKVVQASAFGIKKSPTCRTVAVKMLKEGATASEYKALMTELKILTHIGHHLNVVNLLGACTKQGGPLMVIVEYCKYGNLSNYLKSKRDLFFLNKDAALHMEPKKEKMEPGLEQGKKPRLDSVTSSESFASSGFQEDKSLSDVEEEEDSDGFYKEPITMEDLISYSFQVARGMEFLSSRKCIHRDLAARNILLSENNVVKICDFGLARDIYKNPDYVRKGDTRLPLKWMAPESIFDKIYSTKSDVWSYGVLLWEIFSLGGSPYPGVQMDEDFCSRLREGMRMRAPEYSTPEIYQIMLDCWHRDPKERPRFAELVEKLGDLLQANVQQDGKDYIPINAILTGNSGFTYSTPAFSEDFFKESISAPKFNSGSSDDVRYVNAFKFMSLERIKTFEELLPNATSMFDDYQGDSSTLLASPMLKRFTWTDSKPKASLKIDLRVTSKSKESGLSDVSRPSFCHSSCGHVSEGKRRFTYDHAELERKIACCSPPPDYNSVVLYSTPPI

Assay [6] concerns the target Platelet-derived growth factor receptor beta (Homo sapiens, UniProt P09619). Description: Inhibition of PDGFRbeta tyrosine kinase activity in PDGF-BB-stimulated human SF-539 cells after 60 mins by ELISA. The class given is cell-based. The gist of the method: as §2

Chain of Platelet-derived growth factor receptor beta (P09619 whole entry): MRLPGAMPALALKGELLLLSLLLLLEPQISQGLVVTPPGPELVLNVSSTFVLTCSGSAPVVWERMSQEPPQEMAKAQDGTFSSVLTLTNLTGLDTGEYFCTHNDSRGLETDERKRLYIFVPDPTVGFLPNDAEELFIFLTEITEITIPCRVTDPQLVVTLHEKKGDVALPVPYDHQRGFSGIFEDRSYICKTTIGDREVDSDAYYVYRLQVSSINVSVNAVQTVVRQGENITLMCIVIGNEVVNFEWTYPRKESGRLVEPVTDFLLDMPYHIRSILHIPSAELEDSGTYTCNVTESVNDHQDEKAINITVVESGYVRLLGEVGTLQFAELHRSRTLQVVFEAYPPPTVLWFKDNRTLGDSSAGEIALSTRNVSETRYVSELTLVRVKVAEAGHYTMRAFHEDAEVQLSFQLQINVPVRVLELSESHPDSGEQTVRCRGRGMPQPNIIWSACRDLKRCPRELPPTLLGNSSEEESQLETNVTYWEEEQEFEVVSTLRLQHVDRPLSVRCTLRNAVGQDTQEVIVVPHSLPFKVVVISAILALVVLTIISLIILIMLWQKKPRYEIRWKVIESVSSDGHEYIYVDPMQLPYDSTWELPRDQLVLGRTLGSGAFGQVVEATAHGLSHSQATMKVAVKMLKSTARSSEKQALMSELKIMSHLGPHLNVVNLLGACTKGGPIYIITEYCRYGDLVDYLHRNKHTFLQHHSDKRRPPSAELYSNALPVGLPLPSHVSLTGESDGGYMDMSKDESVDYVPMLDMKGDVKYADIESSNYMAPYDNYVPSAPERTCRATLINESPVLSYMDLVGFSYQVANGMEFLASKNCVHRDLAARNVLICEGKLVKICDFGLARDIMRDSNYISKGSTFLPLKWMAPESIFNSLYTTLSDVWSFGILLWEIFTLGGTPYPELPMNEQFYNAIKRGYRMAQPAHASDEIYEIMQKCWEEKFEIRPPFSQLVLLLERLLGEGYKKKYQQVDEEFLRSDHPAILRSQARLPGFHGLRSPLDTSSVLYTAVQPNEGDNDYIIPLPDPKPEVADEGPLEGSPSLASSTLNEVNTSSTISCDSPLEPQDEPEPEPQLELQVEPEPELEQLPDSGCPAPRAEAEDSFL

What is called IC50 is the concentration that inhibits the measured activity by half. Read a low IC50 as higher potency. On to `COc1ccc(OC)c(Cc2cc3c(Nc4ccc(Cl)cc4F)nc(N)nc3[nH]2)c1`, for which the IC50 stood at 0.1 µM in assay [1]; 113 µM in assay [3]; 13.4 µM with A-431; 186 µM in assay [5]; 146 µM in assay [6]. The Ratio IC50 in assay [2] stood at 189; in assay [4], 120.
`Nc1nc(Nc2ccc(Cl)cc2F)c2cc(Cc3cccc4ccccc34)[nH]c2n1`: the IC50 in assay [1] is 0.48 µM; in assay [3] it was above 200 µM; in the assay with A-431, 46.7 µM; in assay [5], above 200 µM; in assay [6], 193 µM. In addition, the Ratio IC50 in assay [2] came to 39; in assay [4], 25.
In the case of `Cc1ccccc1Cc1cc2c(Nc3ccc(Cl)cc3F)nc(N)nc2[nH]1`, the 50% inhibitory concentration (IC50) in assay [1] was 29.8 µM; in assay [3] it was above 200 µM; in the assay with A-431, above 200 µM; in assay [5], 16 µM; in assay [6] it was above 300 µM.
In the case of `COc1ccc(OC)c(Cc2cc3c(Nc4ccc(Cl)cc4)nc(N)nc3[nH]2)c1`, the IC50 is 56.7 µM in assay [1]; above 200 µM in assay [3]; 5.8 µM in the assay on A-431; 15.2 µM in assay [5]; 44.3 µM in assay [6].
For `Cc1ccccc1Cc1cc2c(Nc3ccc(Cl)cc3)nc(N)nc2[nH]1`, the 50% inhibitory concentration (IC50) in assay [1] is 45.4 µM; in assay [3] it was 0.24 µM; in the assay on A-431, 5.6 µM; in assay [5] it was 45.9 µM; in assay [6], above 300 µM.
As to `Nc1nc(Nc2ccc(Cl)cc2)c2cc(Cc3cccc4ccccc34)[nH]c2n1`, the concentration for half-maximal inhibition (IC50) in assay [1] is 32.1 µM; in assay [5], above 200 µM.
On to `COc1ccc(OC)c(Cc2cc3c(Nc4cccc(Br)c4)nc(N)nc3[nH]2)c1`, for which the half-inhibitory concentration (IC50) in assay [1] is 0.62 µM; with A-431, above 50 µM.
